STAT1 blocker: STAT1 signaling inhibitors, primary screen, cell-based, HTS, luciferase reporter; inhibition, % at 5.5 µM; hit rate 0.35% among 200,000; AID 920, 2007; NIH 3T3 STAT1-luciferase reporter, IFN-gamma, luminescence;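 active means inhibition above a set limit, the mean inhibition across all tested compounds plus 3 SD, cut at about 34% in these data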;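 further: 0% = IFN-gamma with DMSO and 100% = IFN-gamma with 300 µM nifuroxazide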
APP 5'UTR act: activators of APP 5'UTR luciferase reporter, primary screen, SH-SY5Y cells; SH-SY5Y APP 5'UTR luciferase reporter, luminescence; zero percent = DMSO vehicle wells; activation, % at 2 µM; hit rate 1% among 190,000;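 active means activation above a set limit, based on mean plus 3 SD of controls, cut at about 140% in these data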
STAT3 inh-1: IL-6 driven STAT3 reporter inhibitors, primary screen, U3A cells, luciferase, luminescence, MLSCN library. IL-6 STAT3-luciferase reporter; host cell line lacks STAT1. hit rate 0.89% among 190,000. inhibition, % at 5.5 µM;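 active means inhibition above the mean inhibition across all screened compounds plus 3 SD, cut at about 44% in these data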;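 further: 0% = DMSO only wells and 100% = 100 µM nifuroxazide control wells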
STAT1 activator: STAT1 signaling activators, primary screen, cell-based, HTS, luciferase reporter; NIH 3T3 STAT1-luciferase reporter, IFN-gamma, luminescence; 100% = IFN-gamma alone, no compound; activation (% of control), % at 5.5 µM; hit rate 2.6% among 200,000;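 active means activation above the screen-wide mean activation plus 3 SD, cut at about 130% in these data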;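 further: raw ratio to IFN-gamma control signal so 100% means no change and 0% no light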
NF-kB expr up: activators of NF-kB expression in neurons, primary screen, cell-based, HTS | human neuronal cells, NF-kB reporter expression; stronger effect = higher value | hit rate 1.6% among 190,000 | fold change at 12.5 µM; in the data active means fold change above about 3.3
STAT3 activator: IL-6 driven STAT3 reporter potentiators, primary screen, U3A cells, luciferase, luminescence, MLSCN library. IL-6 STAT3-luciferase reporter; 100% = signal with IL-6 EC80 alone. hit rate 0.91% among 190,000. activation (% of control), % at 5.6 µM;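 active means activation above the screen-wide mean of compound activation plus 3 SD, cut at about 130% in these data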;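 further: 0% = background luminescence of wells with medium and substrate only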
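Material: STAT1-lacking human U3A cells, STAT3 luciferase reporter | Benchmarks: IL-6-only wells as 100% reference | Probe or stimulus: IL-6 (33 ng/mL) | Timing: Compound 1 h, then IL-6 6 h at 37 °C | Detection: Luminescence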
STAT3 inh-2: STAT3 reporter inhibitors, retest of hits, confirmation, U3A cells, luciferase, luminescence. shares compounds with STAT3 inh-1. IL-6 STAT3 luciferase reporter; cell line lacks STAT1. inhibition, % at 5.7 µM. hit rate 45% among 1,200;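 active means inhibition above the hit cutoff computed for the primary STAT3 screen, cut at about 44% in these data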;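 further: 0% = IL-6 plus DMSO and 100% = IL-6 plus nifuroxazide control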
NFkB inh 2: NF-kB reporter inhibitors in human cells, confirmation, counter-screen for STAT3 inhibitor project, cell-based, HEK293T, luciferase, TNF-alpha stimulus; hit rate 36% among 1,200; TNF-alpha induced; shares compounds with STAT3 inh-1; AID 1308, 2008; inhibition, % at 5.7 µM;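 active means inhibition above the mean of solvent-only control wells plus 3 SD, cutoff set per campaign, cut at about 13% in these data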;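 further: 0% = TNF-alpha with DMSO and 100% = TNF-alpha with MG high control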
STAT1 inh 2: STAT1 reporter inhibitors, IFN-gamma induced, confirmation, counter-screen for STAT3 inhibitor project, cell-based, NIH 3T3, luciferase luminescence | shares compounds with STAT3 inh-1 | NIH 3T3 STAT1-luciferase reporter | inhibition, % at 5.7 µM | hit rate 27% among 1,200 | AID 1317, 2008;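 active means inhibition above the mean plus 3 SD of solvent-only control wells, limit set per screening run, cut at about 16% in these data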;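 further: 0% = DMSO with IFN-gamma and 100% = nifuroxazide control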
The depositor's hits bear a star; . = no result given. A selection: hits, their analogues and other compounds. The true share with any hit is near 4.9%.

SMILES	STAT1 blocker	APP 5'UTR act	STAT3 inh-1	STAT1 activator	NF-kB expr up	STAT3 activator	STAT3 inh-2	NFkB inh 2	STAT1 inh 2
Cc1cc(C)c(C(=O)CSc2nnc(N)s2)c(C)c1	1.9	-18.6	10.9	97.5	1.14	93.0	.	.	.
Cn1c(CN2CCCCC2)nc2cc(NC(=O)c3cccc(Br)c3)ccc21	-0.5	22.6	63.1*	100.4	1.07	49.1	50.8*	11.6	-8.5
COc1ccc(Cl)cc1N(CC(=O)NC(C)(C)C)S(=O)(=O)c1ccc(C)c([N+](=O)[O-])c1	14.1	-11.5	-3.8	87.5	0.77	102.3	.	.	.
COC(=O)c1ccc(-c2nc3ccccc3[nH]2)cc1	-22.9	130.7	51.7*	121.6	7.09*	57.1	22.2	-23.3	-90.6
COc1cccc(NC(=O)NC2CCCc3ccccc32)c1 (centres undefined)	-5.9	-7.7	15.2	104.5	0.9	96.2	.	.	.
CCn1c(SCC(=O)Nc2cc(C)on2)nnc1-c1c[nH]c2ccccc12	20.3	19.6	.	80.4	1.23	.	.	.	.
COc1cccc(CNc2cccc3cccnc23)c1O	3.9	19.0	-9.2	92.1	0.44	109.6	.	.	.
CC(=O)Nc1ccc(Nc2cc(C)nc3c(-c4ccccc4)cnn23)cc1	-56.1	164.6*	55.2*	150.2*	0.76	55.5	-1.9	-57.1	-150.5
CC1Cc2cc(-c3csc(NC(=O)Cc4cccs4)n3)ccc2N1S(C)(=O)=O (centres undefined)	5.5	-3.2	78.9*	95.0	0.45	34.1	78.9*	28.9*	14.5
Cc1nn(C)c(Cl)c1NC(=O)OCc1ccc(Cl)cc1Cl	21.1	-10.7	51.4*	81.0	0.67	64.5	35.7	7.7	5.1
COCCn1c(C)cc(C(=O)COC(=O)CNC(=O)c2ccccc2)c1C	4.1	-6.8	26.0	96.3	1	77.8	.	.	.
Nc1c(C(=O)NC2CCCCC2)nsc1C(=O)OCC(=O)NC1CCCCC1	4.8	-9.3	51.1*	95.6	0.92	57.5	54.3*	12.0	0.1
O=C(CSC1=NCCS1)Nc1ccnc2ccccc12	32.4	24.3	64.2*	70.2	0.78	49.3	74.7*	20.8*	24.1*
COc1ccc(NS(=O)(=O)c2cc([N+](=O)[O-])ccc2N/N=C\c2c(C)[nH]c3ccccc23)cc1	-3.0	.	-28.3	102.7	1.02	121.7	.	.	.
CCOc1ccc2nc(N3CCC(C(=O)N4CCN(C5CCCCC5)CC4)CC3)sc2c1	-18.7	12.5	23.8	116.8	1.01	84.4	.	.	.
CCOc1ccc(NC(=S)N2CCN(CCN3C(=O)c4cccc5cccc(c45)C3=O)CC2)cc1	-6.4	-5.2	-11.5	107.7	1.08	114.4	.	.	.
COc1cccc2c1OC[C@@H](CO)[C@H]2N(C)C(=O)Nc1ccc(Cl)cc1Cl	12.2	.	44.0*	89.0	0.71	68.3	30.9	3.1	17.2*
CC(C)c1ccc(NC(=O)C2CCCCC2C(=O)O)cc1 (centres undefined)	2.0	-17.0	49.7*	99.4	1.36	62.0	14.2	1.8	0.5
Cc1c(Nc2cc(N3CCOCC3)c3nonc3c2[N+](=O)[O-])c(=O)n(-c2ccccc2)n1C	-11.9	-4.2	2.1	107.6	1.1	102.2	.	.	.
COc1cccc(-c2cc(C(F)(F)F)n3nc(N)nc3n2)c1	4.0	-9.7	10.3	99.3	1.18	94.5	.	.	.
CC(=O)c1ccc(N2CCN(C(=S)Nc3ccc(Oc4ccccc4)cc3)CC2)cc1	18.1	3.8	77.5*	82.8	0.68	35.5	60.9*	20.2*	11.6
Cc1ccc(NC(=S)C2=C(O)c3ccccc3N(C)S2(=O)=O)cc1	1.8	1.0	6.4	98.4	1.55	97.0	.	.	.
O=C(/C=C/Nc1cccc(O)c1)c1ccccc1	6.7	183.5*	86.0*	95.0	6.29*	31.6	65.3*	-3.1	2.5
O=C(Nc1ccc(N2CCOCC2)cc1)c1cn2ccccc2n1	28.0	108.0	76.4*	74.5	2.14	39.4	37.2	-4.0	-25.5
Nc1ccc(-c2cn3cccnc3n2)cc1	-19.5	26.4	14.8	114.9	1.27	91.6	.	.	.
SMILES	STAT1 blocker	APP 5'UTR act	STAT3 inh-1	STAT1 activator	NF-kB expr up	STAT3 activator	STAT3 inh-2	NFkB inh 2	STAT1 inh 2
CCCC(=O)Nc1nn(C)c2nc3c(C)cccc3cc12	9.2	2.3	2.2	91.6	0.98	101.8	.	.	.
N#Cc1cc2c(nc1SC1CC(=O)N(c3ccccc3)C1=O)CCC2 (centres undefined)	25.9	-27.1	63.9*	75.5	0.5	47.6	26.7	40.8*	-41.0
Fc1ccc(-c2nnc(-c3ccc(Cl)cc3Cl)o2)cc1	11.5	140.9*	70.4*	89.7	3.25	45.4	36.8	5.7	-65.5
N/C(=N\OC(=O)c1ccco1)c1ccccn1	-19.6	77.0	7.2	116.0	2.21	96.7	.	.	.
COc1cccc(/C=C/C(=O)Nc2ccc3c(c2)OCCO3)c1OC	24.6	205.0*	65.8*	75.9	8.64*	47.2	11.7	-20.2	-110.3
COc1ccc(CCN2C(=O)C3C4C=CC(C3C2=O)C2C(=O)N(CCc3ccc(OC)c(OC)c3)C(=O)C42)cc1OC (centres undefined)	13.7	-29.3	67.6*	89.3	0.86	44.0	65.7*	29.1*	12.5
CS(=O)(=O)N1CCc2cc(-c3csc(NC(=O)Cc4ccccc4)n3)ccc21	8.4	13.8	53.2*	88.6	0.47	58.2	46.4*	6.1	6.9
CCCCCOc1ccc(Br)cc1CSC(=N)N	33.1	-62.8	49.0*	70.4	1.11	60.6	63.5*	23.2*	21.1*
Brc1ccc2ncnc(NCc3ccccc3)c2c1	32.1	-8.9	39.5	70.4	0.54	68.6	.	.	.
CNc1nc2c(c(=O)n(C)c(=O)n2C)n1Cc1ccccc1	16.0	2.8	54.9*	85.4	0.82	59.4	34.4	13.3*	18.1*
CC(C)CCN1CCN(Cc2ccc(Sc3nncn3C)o2)CC1CCO (centres undefined)	3.5	-2.8	0.5	95.1	0.86	101.6	.	.	.
O=C(Nc1ccccc1)c1ccc(CN2CCc3ccccc3C2)cc1	-10.6	2.9	52.3*	109.0	1.61	59.4	64.2*	8.4	-2.9

Bioassay records (PubChem)
